We go through two molecules from ChEMBL document CHEMBL3526056, “Characterization of in vitro glucuronidation clearance of a range of drugs in human kidney microsomes: comparison with liver and intestinal glucuronidation and impact of albumin” (Drug Metab Dispos, 2012).

The target in data set [1] is T1, UDP-glucuronosyltransferase 1A1 (Homo sapiens, UniProt P22309).
T1 sequence (P22309 whole entry): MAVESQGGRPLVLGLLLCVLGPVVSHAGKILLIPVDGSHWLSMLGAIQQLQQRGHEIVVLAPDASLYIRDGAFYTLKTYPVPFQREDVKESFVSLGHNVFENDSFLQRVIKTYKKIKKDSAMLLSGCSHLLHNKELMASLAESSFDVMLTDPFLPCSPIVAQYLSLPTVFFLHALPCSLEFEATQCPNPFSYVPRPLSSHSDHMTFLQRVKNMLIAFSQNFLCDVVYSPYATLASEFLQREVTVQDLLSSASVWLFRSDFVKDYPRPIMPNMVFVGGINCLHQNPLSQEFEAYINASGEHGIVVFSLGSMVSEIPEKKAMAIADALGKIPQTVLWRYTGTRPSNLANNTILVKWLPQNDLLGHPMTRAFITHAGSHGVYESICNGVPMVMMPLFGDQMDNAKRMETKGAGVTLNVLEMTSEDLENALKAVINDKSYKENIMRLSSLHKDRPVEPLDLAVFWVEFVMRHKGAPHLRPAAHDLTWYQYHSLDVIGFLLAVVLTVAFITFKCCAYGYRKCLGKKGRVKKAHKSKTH
Nature of the data set: Drug metabolism in human intestinal microsomes assessed as UGT1A1-mediated unbound intrinsic glucuronidation clearance at 1 uM after 30 to 60 mins by LC-MS/MS analysis. It is filed as ADME, Intestine.

Data set [2] in a line: Unbound intrinsic glucuronidation clearance in human intestinal microsomes at 1 uM after 30 to 60 mins by LC-MS/MS analysis in presence of UDP-glucuronosyltransferase. Type of data set: ADME, Intestine, Microsome. In a few lines: (§1)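 Alamethicin-activated pooled microsomes (HLM 150 donors; HKM 8; HIM 18). Drug at 1 μM final, preincubated 5 min at 37°C in 0.1 M phosphate pH 7.1 with 3.45 mM MgCl2, 1.15 mM EDTA, 115 μM saccharic acid lactone. Started with […] cofactor (5 mM final), 30–60 min. Cofactor-free controls. Parent depletion by LC-MS/MS, single-exponential k. Corrected by HLM-dialysis fu,inc. Duplicates; n=3 (HIM n=1).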

Data set [3] can be described thus: Fraction unbound in human kidney microsomes at 1 uM after 30 to 60 mins by LC-MS/MS analysis. It is filed as ADME.
A short description of data set [4]: Fraction unbound in human liver microsomes at 1 uM […] by LC-MS/MS analysis in presence of 2% bovine serum albumin. Type of data set: ADME.
The target of data set [5] is T1, UDP-glucuronosyltransferase 1A1. As to the kind of experiment: Drug metabolism in human liver microsomes assessed as UGT1A1-mediated unbound intrinsic glucuronidation clearance at 1 uM after 30 to 60 mins by LC-MS/MS analysis in presence of 2% bovine serum albumin. Type of data set: ADME. Background: Liver microsomes are a subcellular fraction often used to study metabolism.

Data set [6] shares this target. As to the kind of experiment: Drug metabolism in human kidney microsomes assessed as UGT1A1-mediated unbound intrinsic glucuronidation clearance at 1 uM after 30 to 60 mins by LC-MS/MS analysis. It is filed as ADME.
A short description of data set [7]: Fraction unbound in human liver microsomes at 1 uM after 30 to 60 mins by LC-MS/MS analysis. It is filed as ADME.
For data set [8], the target named is T1, UDP-glucuronosyltransferase 1A1. Nature of the data set: Ratio of UGT1A1-mediated unbound intrinsic glucuronidation clearance in human kidney microsomes to UGT1A1-mediated unbound intrinsic glucuronidation clearance in human liver microsomes at 1 uM in presence of 2% bovine serum albumin. Type of data set: ADME.
Data set [9] shares this target. As to the kind of experiment: Ratio of UGT1A1-mediated unbound intrinsic glucuronidation clearance in human kidney microsomes to UGT1A1-mediated unbound intrinsic glucuronidation clearance in human liver microsomes at 1 uM. It is filed as ADME.
Data set [10] in a line: Ratio of unbound intrinsic glucuronidation clearance in human kidney microsomes in presence of 2% bovine serum albumin to unbound intrinsic glucuronidation clearance in human kidney microsomes in absence of bovine serum albumin. Type of data set: ADME, microsome. In a few lines: (§2)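 Ratios of mean scaled unbound CLint,UGT (per g tissue) between tissues, or between with and without BSA. Microsomal depletion assays at 1 μM, or 5 μM for propofol, in pH 7.1 phosphate at 37°C, read by LC-MS/MS. Kidney and liver n = 3, intestine n = 1, each in duplicate.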

The target of data set [11] is T1, UDP-glucuronosyltransferase 1A1. As to the kind of experiment: Drug metabolism in human liver microsomes assessed as UGT1A1-mediated unbound intrinsic glucuronidation clearance at 1 uM after 30 to 60 mins by LC-MS/MS analysis. Type of data set: ADME.
For data set [12], the system named is Liver microsome. As to the kind of experiment: Unbound intrinsic glucuronidation clearance in human liver microsomes at 1 uM after 30 to 60 mins by LC-MS/MS analysis in presence of UDP-glucuronosyltransferase and 2% bovine serum albumin. Type of data set: ADME. In a few lines: (§3)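 Pooled alamethicin-activated human liver, kidney or intestinal microsomes. […] Duplicate incubations of 30–60 min, with no-cofactor controls. Parent depletion read by LC-MS/MS. k from a single-exponential fit, corrected by fu,inc.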

Data set [13] relates to Liver microsome. Nature of the data set: Unbound intrinsic glucuronidation clearance in human liver microsomes at 1 uM after 30 to 60 mins by LC-MS/MS analysis in presence of UDP-glucuronosyltransferase. It is filed as ADME. The method, boiled down: as §1
Data set [14] concerns the target T1, UDP-glucuronosyltransferase 1A1. Nature of the data set: Ratio of UGT1A1-mediated unbound intrinsic glucuronidation clearance in human intestinal microsomes to UGT1A1-mediated unbound intrinsic glucuronidation clearance in human liver microsomes at 1 uM. Type of data set: ADME.
Data set [15] can be described thus: Fraction unbound in human intestinal microsomes at 1 uM after 30 to 60 mins by LC-MS/MS analysis. It is filed as ADME, Intestine, Microsome.
Data set [16] addresses UDP-glucuronosyltransferase 1A1 (Homo sapiens) (UniProt P22309). Nature of the data set: Drug metabolism in human intestinal microsomes assessed as UGT1A1-mediated unbound intrinsic glucuronidation clearance at 1 uM after 30 to 60 mins by LC-MS/MS analysis in presence of 2% bovine serum albumin.
Data set [17] has as its target T1, UDP-glucuronosyltransferase 1A1. Nature of the data set: Ratio of UGT1A1-mediated unbound intrinsic glucuronidation clearance in human intestinal microsomes to UGT1A1-mediated unbound intrinsic glucuronidation clearance in human liver microsomes at 1 uM in presence of 2% bovine serum albumin. Type of data set: ADME.
The target is the same in data set [18]. As to the kind of experiment: Ratio of UGT1A1-mediated unbound intrinsic glucuronidation clearance in human kidney microsomes to UGT1A1-mediated unbound intrinsic glucuronidation clearance in human intestinal microsomes at 1 uM. It is filed as ADME.
Data set [19] has the same target. As to the kind of experiment: Ratio of UGT1A1-mediated unbound intrinsic glucuronidation clearance in human kidney microsomes to UGT1A1-mediated unbound intrinsic glucuronidation clearance in human intestinal microsomes at 1 uM in presence of 2% bovine serum albumin. It is filed as ADME.
Data set [20] can be described thus: Unbound intrinsic glucuronidation clearance in human intestinal microsomes at 1 uM after 30 to 60 mins by LC-MS/MS analysis in presence of UDP-glucuronosyltransferase and 2% bovine serum albumin. Type of data set: ADME, Intestine, Microsome. In a few lines: as §3
Data set [21] can be described thus: Unbound intrinsic glucuronidation clearance in human kidney microsomes at 1 uM after 30 to 60 mins by LC-MS/MS analysis in presence of UDP-glucuronosyltransferase and 2% bovine serum albumin. It is filed as ADME, microsome. The method, boiled down: as §3
Data set [22] can be described thus: Unbound intrinsic glucuronidation clearance in human kidney microsomes at 1 uM after 30 to 60 mins by LC-MS/MS analysis in presence of UDP-glucuronosyltransferase. It is filed as ADME, microsome. The method, boiled down: as §1
In data set [23] the target is T1, UDP-glucuronosyltransferase 1A1. As to the kind of experiment: Drug metabolism in human intestinal microsomes assessed as UGT1A1-mediated unbound intrinsic glucuronidation clearance at 1 uM after 30 to 60 mins by LC-MS/MS analysis in presence of 2% bovine serum albumin. It is filed as ADME, Intestine.
Data set [24] deals with Liver microsome. As to the kind of experiment: Ratio of unbound intrinsic glucuronidation clearance in human liver microsomes in presence of 2% bovine serum albumin to unbound intrinsic glucuronidation clearance in human liver microsomes in absence of bovine serum albumin. It is filed as ADME. In a few lines:
as §2

The target in data set [25] is T1, UDP-glucuronosyltransferase 1A1. Nature of the data set: Drug metabolism in human kidney microsomes assessed as UGT1A1-mediated unbound intrinsic glucuronidation clearance at 1 uM after 30 to 60 mins by LC-MS/MS analysis in presence of 2% bovine serum albumin. It is filed as ADME.
Data set [26] can be described thus: Drug metabolism in human intestinal microsomes assessed as UGT1A9/2B7-mediated unbound intrinsic glucuronidation clearance at 1 uM after 30 to 60 mins by LC-MS/MS analysis in presence of 1% bovine serum albumin. It is filed as ADME, Intestine.
The nature of data set [27]: Unbound intrinsic glucuronidation clearance in human intestinal microsomes at 1 uM after 30 to 60 mins by LC-MS/MS analysis in presence of UDP-glucuronosyltransferase and 1% bovine serum albumin. Type of data set: ADME, Intestine, Microsome.
Data set [28] in a line: Drug metabolism in human kidney microsomes assessed as UGT1A9/2B7-mediated unbound intrinsic glucuronidation clearance at 1 uM after 30 to 60 mins by LC-MS/MS analysis in presence of 1% bovine serum albumin. Type of data set: ADME.
Data set [29] is described as follows: Drug metabolism in human intestinal microsomes assessed as UGT1A9/2B7-mediated unbound intrinsic glucuronidation clearance at 1 uM after 30 to 60 mins by LC-MS/MS analysis. Type of data set: ADME, Intestine.
A short description of data set [30]: Drug metabolism in human liver microsomes assessed as UGT1A9/2B7-mediated unbound intrinsic glucuronidation clearance at 1 uM after 30 to 60 mins by LC-MS/MS analysis in presence of 1% bovine serum albumin. Type of data set: ADME.
Data set [31] in a line: Clearance in iv dosed human. The following applies: in vivo. Type of data set: ADME, organism-based.
In data set [32] the test system is Liver microsome. As to the kind of experiment: Fraction metabolized glucuronidation in human liver microsomes in presence of UDP-glucuronosyltransferase and bovine serum albumin. Type of data set: ADME.
For data set [33], the system named is Liver microsome. As to the kind of experiment: Fraction unbound in human liver microsomes at 1 uM after 30 to 60 mins by LC-MS/MS analysis in presence of 1% bovine serum albumin. It is filed as ADME. The following applies: microsomes, 1 µM.
Data set [34] is described as follows: Drug metabolism in human liver microsomes assessed as UGT1A9/2B7-mediated unbound intrinsic glucuronidation clearance at 1 uM after 30 to 60 mins by LC-MS/MS analysis. Type of data set: ADME.
Data set [35] relates to Liver microsome. As to the kind of experiment: Unbound intrinsic glucuronidation clearance in human liver microsomes at 1 uM after 30 to 60 mins by LC-MS/MS analysis in presence of UDP-glucuronosyltransferase and 1% bovine serum albumin. It is filed as ADME.
For data set [36], the system named is Liver microsome. As to the kind of experiment: Fraction metabolized glucuronidation in human liver microsomes in presence of UDP-glucuronosyltransferase. Type of data set: ADME.
The nature of data set [37]: Renal clearance in human. It is filed as ADME, organism-based, Kidney. The following applies: in vivo.
Data set [38] is described as follows: Drug metabolism in human kidney microsomes assessed as UGT1A9/2B7-mediated unbound intrinsic glucuronidation clearance at 1 uM after 30 to 60 mins by LC-MS/MS analysis. Type of data set: ADME.
Data set [39] in a line: Unbound intrinsic glucuronidation clearance in human kidney microsomes at 1 uM after 30 to 60 mins by LC-MS/MS analysis in presence of UDP-glucuronosyltransferase and 1% bovine serum albumin. It is filed as ADME, microsome.

Broadly, the fraction unbound is the share of the substance not bound to proteins or other matrix. Turning to `O=C1[C@H](CC[C@H](O)c2ccc(F)cc2)[C@@H](c2ccc(O)cc2)N1c1ccc(F)cc1` [EZETIMIBE], the CL free in data set [1] worked out at 8.61 mL/min/g; in data set [2], 418 µL/min/mg; in data set [5] it was 207 mL/min/g; in data set [6], 3.78 mL/min/g; in data set [11], 117 mL/min/g; in the data set on Liver microsome [12] it was 5180 µL/min/mg. Moreover, the CL free with Liver microsome [13] amounted to 2930 µL/min/mg; in data set [16], 23.8 mL/min/g; in data set [20], 1160 µL/min/mg; in [21] it was 495 µL/min/mg; in [22], 295 µL/min/mg; in data set [23] it was 23.8 mL/min/g. The CL free in data set [25] stood at 6.34 mL/min/g. Besides, the free fraction (fraction unbound) at 1 µM in [3] came out at 0.18; in data set [4] it was 0.05; in data set [7], 0.3; in data set [15] it was 0.18. Moreover, the Ratio in data set [8] is 0.031; in [9], 0.032; in [10], 1.7; in data set [14], 0.073; in data set [17] it was 0.115; in data set [18], 0.439. For the same molecule, the Ratio in [19] was 0.266; in the data set on Liver microsome [24], 1.8.

Usually clearance stands for the rate of elimination divided by the concentration. For `O=C(O)Cc1ccccc1Nc1c(Cl)cccc1Cl` [DICLOFENAC], the CL free in data set [26] was found to be 6.7 mL/min/g; in [27], 325 µL/min/mg; in data set [2], 74.9 µL/min/mg; in data set [28], 6.95 mL/min/g; in data set [29], 1.54 mL/min/g; in [30], 47.4 mL/min/g. The CL free in the data set on Liver microsome [13] amounted to 761 µL/min/mg; in [34], 30.5 mL/min/g; in the data set on Liver microsome [35], 1190 µL/min/mg; in data set [22], 177 µL/min/mg; in data set [38] it was 2.27 mL/min/g; in data set [39] it was 543 µL/min/mg. The fraction unbound at 1 µM in data set [3] was 0.99; in data set [7] it was 0.98; in data set [15], 0.98. Further, the clearance in data set [31] came out at 4.84 mL/min/kg. Besides, the Drug metabolism is 0.65 in the data set with Liver microsome [32] and 0.62 in the data set with Liver microsome [36]. Moreover, the Fu with Liver microsome [33] was found to be 0.02. In [37], this molecule gave a CL renal of 0.06 mL/min/kg.
